Results on 35 compounds are retold here after ChEMBL document CHEMBL1156240, “Papyriferic acid derivatives as reversal agents of multidrug resistance in cancer cells” (Bioorg Med Chem, 2010).

The nature of assay [1]: Cytotoxicity against human multidrug-resistant KB-C2 cells after 48 hrs by MTT assay. In kind it is functional, cell-based. The settings on record: KB-C2, 48 h. Put shortly: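 Seeded 5 × 10³ cells/well, preincubated 24 h, then compounds at 2, 10, 50, 100 µg/mL in medium (0.5% DMSO final) for 48 h. MTT 0.5 mg/mL for 4 h, formazan dissolved in DMSO, OD 540 nm; IC50 relative to vehicle controls.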

The subject of assay [2] is KB. Put plainly: Cytotoxicity against human KB cells after 48 hrs by MTT assay. In kind it is functional, cell-based.

pIC50: −log10 of the molar value.

With `CCCCCNC(=O)CC(=O)O[C@@H]1CC[C@]2(C)[C@H]3C[C@@H](OC(C)=O)[C@@H]4[C@@H]([C@]5(C)CC[C@H](C(C)(C)O)O5)CC[C@@]4(C)[C@]3(C)CC[C@H]2C1(C)C`, the pIC50 in assay [1] and in assay [2] was 4.42 in each case.

For the compound `CCCCCCCOC(=O)CC(=O)O[C@@H]1CC[C@]2(C)[C@H]3C[C@@H](OC(C)=O)[C@@H]4[C@@H]([C@]5(C)CC[C@H](C(C)(C)O)O5)CC[C@@]4(C)[C@]3(C)CC[C@H]2C1(C)C`, the pIC50 in assay [1] and in assay [2] was less than 4.00 in each case.

For `CCCCCCCCOC(=O)CC(=O)O[C@@H]1CC[C@]2(C)[C@H]3C[C@@H](OC(C)=O)[C@@H]4[C@@H]([C@]5(C)CC[C@H](C(C)(C)O)O5)CC[C@@]4(C)[C@]3(C)CC[C@H]2C1(C)C`, the negative-log IC50 (pIC50) in assay [1] and in assay [2] was less than 4.00 each time.

Regarding `CCCCCCCCCNC(=O)CC(=O)O[C@@H]1CC[C@]2(C)[C@H]3C[C@@H](OC(C)=O)[C@@H]4[C@@H]([C@]5(C)CC[C@H](C(C)(C)OC(=O)C(=O)NCCCCCCCCC)O5)CC[C@@]4(C)[C@]3(C)CC[C@H]2C1(C)C`, the pIC50 in assay [1] and in assay [2] was less than 4.00 throughout.

Take `CCCCCNC(=O)CC(=O)O[C@@H]1CC[C@]2(C)[C@H]3C[C@@H](OC(C)=O)[C@@H]4[C@@H]([C@]5(C)CC[C@H](C(C)(C)OC(=O)C(=O)NCCCCC)O5)CC[C@@]4(C)[C@]3(C)CC[C@H]2C1(C)C`: the negative logarithm of the IC50 (pIC50) in assay [1] and in assay [2] was less than 4.00 each time.

Regarding `CCCOC(=O)CC(=O)O[C@@H]1CC[C@]2(C)[C@H]3C[C@@H](OC(C)=O)[C@@H]4[C@@H]([C@]5(C)CC[C@H](C(C)(C)O)O5)CC[C@@]4(C)[C@]3(C)CC[C@H]2C1(C)C`, the values for the pIC50 in assay [1] and in assay [2] were 4.17 and 4.56, respectively.

Take `CCCCCCCCCNC(=O)CC(=O)O[C@@H]1CC[C@]2(C)[C@H]3C[C@@H](OC(C)=O)[C@@H]4[C@@H]([C@]5(C)CC[C@H](C(C)(C)O)O5)CC[C@@]4(C)[C@]3(C)CC[C@H]2C1(C)C`: the pIC50 in assay [1] was less than 4.00; in assay [2], 4.37.

As for `COc1ccc(OC)c(NC(=O)CC(=O)O[C@@H]2CC[C@]3(C)[C@H]4C[C@@H](OC(C)=O)[C@@H]5[C@@H]([C@]6(C)CC[C@H](C(C)(C)O)O6)CC[C@@]5(C)[C@]4(C)CC[C@H]3C2(C)C)c1`, the pIC50 in assay [1] and in assay [2] was less than 4.00 in each case.

For the compound `CC(=O)O[C@@H]1C[C@@H]2[C@@]3(C)CC[C@@H](OC(=O)CC(=O)Nc4ccccc4)C(C)(C)[C@@H]3CC[C@@]2(C)[C@]2(C)CC[C@H]([C@]3(C)CC[C@H](C(C)(C)OC(=O)C(=O)Nc4ccccc4)O3)[C@@H]12`, the negative logarithm of the IC50 (pIC50) in assay [1] and in assay [2] was less than 4.00 each time.

For `CC(=O)O[C@@H]1C[C@@H]2[C@@]3(C)CC[C@@H](OC(=O)CC(=O)OC(C)(C)C)C(C)(C)[C@@H]3CC[C@@]2(C)[C@]2(C)CC[C@H]([C@]3(C)CC[C@H](C(C)(C)O)O3)[C@@H]12`, the figures for the negative-log IC50 (pIC50) in assay [1] and in assay [2] were less than 4.00 and 4.50, respectively.

Turning to `CC(=O)O[C@@H]1C[C@@H]2[C@@]3(C)CC[C@@H](OC(=O)CC(=O)NCc4ccccc4)C(C)(C)[C@@H]3CC[C@@]2(C)[C@]2(C)CC[C@H]([C@]3(C)CC[C@H](C(C)(C)O)O3)[C@@H]12`, the results for the pIC50 in assay [1] and in assay [2] were 4.48 and 4.50, respectively.

Regarding `CC(=O)O[C@@H]1C[C@@H]2[C@@]3(C)CC[C@@H](OC(=O)CC(=O)OC(C)C)C(C)(C)[C@@H]3CC[C@@]2(C)[C@]2(C)CC[C@H]([C@]3(C)CC[C@H](C(C)(C)O)O3)[C@@H]12`, the pIC50 in assay [1] was less than 4.00; in assay [2] it was 4.13.

`CCCCCCOC(=O)CC(=O)O[C@@H]1CC[C@]2(C)[C@H]3CC[C@@H]4[C@@H]([C@]5(C)CC[C@H](C(C)(C)O)O5)CC[C@@]4(C)[C@]3(C)CC[C@H]2C1(C)C`: the pIC50 in assay [1] and in assay [2] was less than 4.00 in each case.

`CC(C)OC(=O)CC(=O)O[C@@H]1CC[C@]2(C)[C@H]3CC[C@@H]4[C@@H]([C@]5(C)CC[C@H](C(C)(C)O)O5)CC[C@@]4(C)[C@]3(C)CC[C@H]2C1(C)C`: the negative-log IC50 (pIC50) in assay [1] and in assay [2] was less than 4.00 throughout.

In the case of `CCCNC(=O)CC(=O)O[C@@H]1CC[C@]2(C)[C@H]3C[C@@H](OC(C)=O)[C@@H]4[C@@H]([C@]5(C)CC[C@H](C(C)(C)O)O5)CC[C@@]4(C)[C@]3(C)CC[C@H]2C1(C)C`, the pIC50 in assay [1] was 4.39; in assay [2], 4.34.

In turn, `COc1ccc(CCN(C)CCCC(C#N)(c2ccc(OC)c(OC)c2)C(C)C)cc1OC` (stereo not drawn) gave a pIC50 in assay [1] of less than 4.00.

With `COc1ccc(OC)c(NC(=O)CC(=O)O[C@@H]2CC[C@]3(C)[C@H]4C[C@@H](OC(C)=O)[C@@H]5[C@@H]([C@]6(C)CC[C@H](C(C)(C)OC(=O)C(=O)Nc7cc(OC)ccc7OC)O6)CC[C@@]5(C)[C@]4(C)CC[C@H]3C2(C)C)c1`, the negative logarithm of the IC50 (pIC50) in assay [1] and in assay [2] was less than 4.00 throughout.

As to `CCCCCCOC(=O)CC(=O)O[C@@H]1CC[C@]2(C)[C@H]3C[C@@H](OC(C)=O)[C@@H]4[C@@H]([C@]5(C)CC[C@H](C(C)(C)O)O5)CC[C@@]4(C)[C@]3(C)CC[C@H]2C1(C)C`, the pIC50 in assay [1] is less than 4.00; in assay [2], 4.15.

Take `CC(C)COC(=O)CC(=O)O[C@@H]1CC[C@]2(C)[C@H]3CC[C@@H]4[C@@H]([C@]5(C)CC[C@H](C(C)(C)O)O5)CC[C@@]4(C)[C@]3(C)CC[C@H]2C1(C)C`: the pIC50 in assay [1] is less than 4.00; in assay [2], 4.01.

In the case of `CC(=O)O[C@@H]1C[C@@H]2[C@@]3(C)CC[C@@H](OC(=O)CC(=O)NC(C)(C)C)C(C)(C)[C@@H]3CC[C@@]2(C)[C@]2(C)CC[C@H]([C@]3(C)CC[C@H](C(C)(C)OC(=O)C(=O)NC(C)(C)C)O3)[C@@H]12`, the pIC50 in assay [1] and in assay [2] was less than 4.00 throughout.

On to `CCCCCOC(=O)CC(=O)O[C@@H]1CC[C@]2(C)[C@H]3CC[C@@H]4[C@@H]([C@]5(C)CC[C@H](C(C)(C)O)O5)CC[C@@]4(C)[C@]3(C)CC[C@H]2C1(C)C`, for which the pIC50 in assay [1] and in assay [2] was less than 4.00 each time.

Take `CCCCCOC(=O)CC(=O)O[C@@H]1CC[C@]2(C)[C@H]3C[C@@H](OC(C)=O)[C@@H]4[C@@H]([C@]5(C)CC[C@H](C(C)(C)O)O5)CC[C@@]4(C)[C@]3(C)CC[C@H]2C1(C)C`: the negative logarithm of the IC50 (pIC50) in assay [1] is less than 4.00; in assay [2], 4.34.

As to `CC(=O)O[C@@H]1C[C@@H]2[C@@]3(C)CC[C@@H](OC(=O)CC(=O)OCC(C)C)C(C)(C)[C@@H]3CC[C@@]2(C)[C@]2(C)CC[C@H]([C@]3(C)CC[C@H](C(C)(C)O)O3)[C@@H]12`, the pIC50 in assay [1] is less than 4.00; in assay [2] it was 4.48.

Consider `C=CCOC(=O)CC(=O)O[C@@H]1CC[C@]2(C)[C@H]3C[C@@H](OC(C)=O)[C@@H]4[C@@H]([C@]5(C)CC[C@H](C(C)(C)O)O5)CC[C@@]4(C)[C@]3(C)CC[C@H]2C1(C)C`, for which the pIC50 is 4.32 in assay [1] and 4.46 in assay [2].

In the case of `CC(=O)O[C@@H]1C[C@@H]2[C@@]3(C)CC[C@@H](OC(=O)CC(=O)OCc4ccccc4)C(C)(C)[C@@H]3CC[C@@]2(C)[C@]2(C)CC[C@H]([C@]3(C)CC[C@H](C(C)(C)O)O3)[C@@H]12`, the pIC50 is less than 4.00 in assay [1] and 4.36 in assay [2].

In the case of `CC(=O)O[C@@H]1C[C@@H]2[C@@]3(C)CC[C@@H](OC(=O)CC(=O)NCc4ccccc4)C(C)(C)[C@@H]3CC[C@@]2(C)[C@]2(C)CC[C@H]([C@]3(C)CC[C@H](C(C)(C)OC(=O)C(=O)NCc4ccccc4)O3)[C@@H]12`, the pIC50 in assay [1] and in assay [2] was less than 4.00 each time.

For the compound `CCOC(=O)CC(=O)O[C@@H]1CC[C@]2(C)[C@H]3CC[C@@H]4[C@@H]([C@]5(C)CC[C@H](C(C)(C)O)O5)CC[C@@]4(C)[C@]3(C)CC[C@H]2C1(C)C`, the pIC50 in assay [1] and in assay [2] was less than 4.00 throughout.

In the case of `CCCCOC(=O)CC(=O)O[C@@H]1CC[C@]2(C)[C@H]3C[C@@H](OC(C)=O)[C@@H]4[C@@H]([C@]5(C)CC[C@H](C(C)(C)O)O5)CC[C@@]4(C)[C@]3(C)CC[C@H]2C1(C)C`, the pIC50 in assay [1] is less than 4.00; in assay [2], 4.39.

For `CCCOC(=O)CC(=O)O[C@@H]1CC[C@]2(C)[C@H]3CC[C@@H]4[C@@H]([C@]5(C)CC[C@H](C(C)(C)O)O5)CC[C@@]4(C)[C@]3(C)CC[C@H]2C1(C)C`, the pIC50 is less than 4.00 in assay [1] and 4.22 in assay [2].

Regarding `CC(=O)O[C@@H]1C[C@@H]2[C@@]3(C)CC[C@@H](OC(=O)CC(=O)Nc4ccccc4)C(C)(C)[C@@H]3CC[C@@]2(C)[C@]2(C)CC[C@H]([C@]3(C)CC[C@H](C(C)(C)O)O3)[C@@H]12`, the pIC50 is 4.58 in assay [1] and 4.55 in assay [2].

Consider `COc1cc2c(c(OC)c1OC)-c1ccc(OC)c(=O)cc1[C@@H](NC(C)=O)CC2` [COLCHICINE], for which the pIC50 in assay [1] is 4.96.

With `CCCCCCCCOC(=O)CC(=O)O[C@@H]1CC[C@]2(C)[C@H]3CC[C@@H]4[C@@H]([C@]5(C)CC[C@H](C(C)(C)O)O5)CC[C@@]4(C)[C@]3(C)CC[C@H]2C1(C)C`, the pIC50 in assay [1] and in assay [2] was less than 4.00 in each case.

`CCOC(=O)CC(=O)O[C@@H]1CC[C@]2(C)[C@H]3C[C@@H](OC(C)=O)[C@@H]4[C@@H]([C@]5(C)CC[C@H](C(C)(C)O)O5)CC[C@@]4(C)[C@]3(C)CC[C@H]2C1(C)C`: the pIC50 in assay [1] was 4.19; in assay [2] it was 4.41.

On to `COc1cccc2c1C(=O)c1c(O)c3c(c(O)c1C2=O)C[C@@](O)(C(C)=O)C[C@@H]3O[C@H]1C[C@H](N)[C@H](O)[C@H](C)O1` [DAUNORUBICIN], for which the negative logarithm of the IC50 (pIC50) was 4.79 in assay [1] and 6.19 in assay [2].

Regarding `CCCCNC(=O)CC(=O)O[C@@H]1CC[C@]2(C)[C@H]3C[C@@H](OC(C)=O)[C@@H]4[C@@H]([C@]5(C)CC[C@H](C(C)(C)O)O5)CC[C@@]4(C)[C@]3(C)CC[C@H]2C1(C)C`, the pIC50 in assay [1] is 4.61; in assay [2] it was 4.60.
